Laboratory results as given in PubChem BioAssay.

Target: Muscarinic acetylcholine receptor M4 (Homo sapiens) (UniProt P08173)
Assay: compounds altering M4/GIRK thallium flux, either direction, primary screen, M4 allosteric agonist project, cell-based, HEK293 M4/GIRK, BTC-AM (AID 625);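 also: thallium influx through GIRK channels coupled to M4 in HEK293 cells with BTC-AM dye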
Conditions: at 10 µM, actives lie on both sides;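 active = fluorescence slope after compound addition differing from the mean of all tested samples at 99.7% confidence, mostly higher but some lower; inactive = the rest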
In short: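 System: HEK293 cells with M4 receptor and GIRK channels | Incubation: Cells overnight at 37 °C, BTC-AM loading 1 h, reads 2 min total | Technique: Kinetic BTC-AM fluorescence sampled at 1 Hz, 10 s pre-addition baseline | Measure: Post-addition slope, 15–24 s, of baseline-normalized fluorescence | Control set: Carbachol positive, DMSO negative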

Chain of Muscarinic acetylcholine receptor M4 (Homo sapiens) (P08173 whole entry, looked up): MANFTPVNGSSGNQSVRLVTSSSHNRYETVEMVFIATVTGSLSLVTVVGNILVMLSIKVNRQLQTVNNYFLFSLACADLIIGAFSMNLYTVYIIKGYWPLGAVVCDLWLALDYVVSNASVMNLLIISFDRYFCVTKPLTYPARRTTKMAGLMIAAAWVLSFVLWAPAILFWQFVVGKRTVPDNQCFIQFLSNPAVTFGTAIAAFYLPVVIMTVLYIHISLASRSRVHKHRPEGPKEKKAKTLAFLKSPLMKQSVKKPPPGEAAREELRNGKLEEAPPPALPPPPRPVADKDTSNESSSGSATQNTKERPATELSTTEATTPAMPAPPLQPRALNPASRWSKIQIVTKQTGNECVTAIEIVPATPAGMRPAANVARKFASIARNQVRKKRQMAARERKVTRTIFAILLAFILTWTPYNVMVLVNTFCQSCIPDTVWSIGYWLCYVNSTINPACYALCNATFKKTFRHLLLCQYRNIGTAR

Fluorescence slope, inactive:
O=C1CS/C(=N\C(=O)N2c3ccccc3Sc3ccccc32)N1 0.00677
COc1ccc2c(c1)CCc1c(C(=O)N3CCCc4ccccc43)noc1-2 0.00416
O=C(c1ccc(Cl)cc1)N(Cc1cccs1)C1CCS(=O)(=O)C1 (stereo not given) 0.00385
c1nnc(NC2=NCCCCC2)s1 0.00597
Cc1cncn1CCc1nc2c3ccccc3nc(=S)n2[nH]1 0.00558
Cc1ccc(S(=O)(=O)Cc2ccc(C(=O)NCc3ccc4c(c3)OCO4)o2)cc1 0.00504
Cn1cnnc1SCC(=O)Nc1sc2c(c1C#N)CCCCC2 0.00534
O=C(O)c1[nH]nc2c1COc1ccccc1-2 0.00437
CC1(C)CC(=O)c2cc(OCC(=O)NCCCN3CCN(c4ccccc4F)CC3)ccc2O1 0.00645
COCCn1c(=O)[nH]c2cc(C(=O)NCCCN3CCN(c4ccc(F)cc4)CC3)ccc2c1=O 0.00483
O=C(COC(=O)C1(c2ccccc2F)CCCC1)NC1CCS(=O)(=O)C1 (stereo not given) 0.00752
COc1cc(OC)c(C(=O)Nc2ccc(N(C)C)cc2)cc1OC 0.00454
CCOC(=O)Nc1cc(OCC)c(NC(=O)C2CC2)cc1OCC 0.00711
CCOC(=O)c1sc(N2C(=O)C(O)=C(C(=O)c3ccco3)C2c2ccccc2)nc1C (stereo not given) 0.00663
O=c1oc(-c2ccco2)nc2ccccc12 0.00609
COc1cccc(OC)c1C(=O)Nc1ccccc1N1CCCC1 0.00391
Cc1ccccc1Cn1nc(C)c(NC(=O)c2noc3c2CCCC3)c1C 0.00499
Cc1ccc(C(=O)C2COC(=O)C2)cc1 (stereo not given) 0.00631
COc1ccc(S(=O)(=O)n2ccnc2)c2cccnc12 0.00671
CCOC(=O)c1ccc(-c2c(C(=O)OCC)oc3cc(O)c(CC)cc3c2=O)o1 0.00385
COc1cc(NC(=O)c2cc(OC)c(OC)c(OC)c2)c(OC)cc1NC(=O)CN1CCCCC1 0.00436
CCCCC(CC)C(=O)Nc1ccc(Cl)cn1 (stereo not given) 0.00769
O=C(/C=N/O)Nc1cccnc1 0.00502
c1ccc2c(c1)Cn1c-2nc2ccccc21 0.00562
O=c1cc(COn2nnc3ccc(C(F)(F)F)cc32)nc2sccn12 0.00817
